Experiment [1] relates to Staphylococcus epidermidis. Put plainly: Antibacterial activity against Staphylococcus epidermidis. Format: functional, organism-based. Put shortly:
(§1)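 Twofold serial broth dilution in nutrient broth across eight tubes, with broth alone as control. Each tube received 10 µl of diluted log-phase culture at a titre of 10^4 cfu/ml. Incubation at 37 °C, with growth read by turbidity. EC50 values are means of three experiments run in triplicate.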

A further experiment has as its system Staphylococcus aureus. As to the kind of experiment: Antibacterial activity against Staphylococcus aureus. In kind it is functional, organism-based. Put shortly:
as §1

As usually defined, the EC50 is the concentration at which the effect is half-maximal. A lower EC50 goes with an effect from little substance. Consider `CC(=O)c1cc(O)c(O)c(O)c1`, for which the EC50 in experiment [1] was determined as 1.48 µM; in the experiment with Staphylococcus aureus it was 2.96 µM.
Turning to `COC(=O)c1cc(O)cc(OC)c1C=O`, the concentration for a half-maximal effect (EC50) was determined as 2.38 µM in experiment [1] and 4.76 µM in the experiment with Staphylococcus aureus.
For the molecule `COC(=O)CC/C=C/c1c(O)cc(C(=O)O)cc1O` [OENOSTACIN], the EC50 (in experiment [1]; in the experiment with Staphylococcus aureus) was 0.12 µM throughout.
For the molecule `O=C(O)/C=C/c1ccc(O)c(O)c1` [CAFFEIC ACID], the EC50 (in experiment [1]; in the experiment with Staphylococcus aureus) was 2.78 µM in each case.
`Oc1cccc(O)c1O` [PYROGALLOL]: the results for the 50% effective concentration (EC50) (in experiment [1]; with Staphylococcus aureus) were 0.99 µM and 0.49 µM, respectively.
On to `O=C(O)/C=C/c1cc(O)c(O)c(O)c1`, for which the EC50 in experiment [1] worked out at 0.63 µM; in the experiment on Staphylococcus aureus, 1.26 µM.
`O=C(O)CCCC(=O)c1ccc(O)c(O)c1O`: the EC50 in experiment [1] worked out at 1.04 µM; with Staphylococcus aureus it was 2.08 µM.
For `O=Cc1c(O)cc(O)cc1C(=O)O` the same measures were 1.37 µM and more than 5 µM.
For `COc1cc(O)cc(C(=O)O)c1C=O` the same measures were 2.55 µM and more than 5 µM.
For `Cc1cc(O)cc(O)c1` [ORCINOL] the same measures were 4.03 µM and 4.03 µM.
On to `O=C(O)c1cc(O)cc(O)c1CO`, for which the concentration for a half-maximal effect (EC50) (in experiment [1]; in the experiment on Staphylococcus aureus) was 0.67 µM each time.
Consider `Cc1cc(O)c(C=O)c(O)c1`, for which the concentration giving a half-maximal response (EC50) (in experiment [1]; in the experiment on Staphylococcus aureus) was 1.64 µM each time.
